Reference: ChEMBL document CHEMBL1781919, “Synthesis and anticonvulsant properties of 1-(amino-N-arylmethanethio)-3-(1-substituted benzyl-2, 3-dioxoindolin-5-yl) urea derivatives” (Eur J Med Chem, 2011)
Activity calls are given as the source filed them. No cut-off for these calls is given here.

Tests used:
[1] = Octanol-phosphate buffer partition coefficient, log P of the compound; type: physicochemical
How it was run: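 Octanol and phosphate buffer partition run at room temperature (29 °C). After separation, the phases are membrane-filtered and drug in the aqueous phase is measured by UV. PC = (Ct − Ca)/Ca, where Ct is total drug concentration and Ca is aqueous-phase concentration.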

Mus musculus [2] = experiment: Anticonvulsant activity in mouse assessed as protection against maximal electroshock-induced seizures at 30 mg/kg, ip after 0.5 hrs; type: functional, organism-based; parameters: dose 30 mg/kg
How it was run: (§1)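 Mouse Test 1: i.p. dosing at 0.01 mL/g. Sets of one, three and one animals receive 30, 100 and 300 mg/kg respectively, each tested at 0.5 h and 4.0 h. Score is N/F, the number of animals protected over the number tested. Screening performed by NINDS following the ADD program protocol.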

Mus musculus [3] = experiment: Anticonvulsant activity in mouse assessed as protection against maximal electroshock-induced seizures at 30 mg/kg, ip after 4 hrs; type: functional, organism-based; parameters: dose 30 mg/kg; how it was run: as §1
Mus musculus [4] = experiment: Anticonvulsant activity in mouse assessed as protection against maximal electroshock-induced seizures at 100 mg/kg, ip after 0.5 hrs; type: functional, organism-based; parameters: dose 100 mg/kg; how it was run: as §1
Mus musculus [5] = experiment: Anticonvulsant activity in mouse assessed as protection against maximal electroshock-induced seizures at 100 mg/kg, ip after 4 hrs; type: functional, organism-based; parameters: dose 100 mg/kg; how it was run: as §1
Mus musculus [6] = experiment: Anticonvulsant activity in mouse assessed as protection against maximal electroshock-induced seizures at 300 mg/kg, ip after 0.5 hrs; type: functional, organism-based; parameters: dose 300 mg/kg; how it was run: as §1
Mus musculus [7] = experiment: Anticonvulsant activity in mouse assessed as protection against maximal electroshock-induced seizures at 300 mg/kg, ip after 4 hrs; type: functional, organism-based; parameters: dose 300 mg/kg; how it was run: as §1
Mus musculus [8] = experiment: Anticonvulsant activity in mouse assessed as protection against subcutaneous pentylenetetrazole-induced seizures at 30 mg/kg, ip after 0.5 hrs; type: functional, organism-based; parameters: dose 30 mg/kg
Mus musculus [9] = experiment: Anticonvulsant activity in mouse assessed as protection against subcutaneous pentylenetetrazole-induced seizures at 30 mg/kg, ip after 4 hrs; type: functional, organism-based; parameters: dose 30 mg/kg
Mus musculus [10] = experiment: Anticonvulsant activity in mouse assessed as protection against subcutaneous pentylenetetrazole-induced seizures at 100 mg/kg, ip after 0.5 hrs; type: functional, organism-based; parameters: dose 100 mg/kg
Mus musculus [11] = experiment: Anticonvulsant activity in mouse assessed as protection against subcutaneous pentylenetetrazole-induced seizures at 100 mg/kg, ip after 4 hrs; type: functional, organism-based; parameters: dose 100 mg/kg
Mus musculus [12] = experiment: Anticonvulsant activity in mouse assessed as protection against subcutaneous pentylenetetrazole-induced seizures at 300 mg/kg, ip after 0.5 hrs; type: functional, organism-based; parameters: dose 300 mg/kg
Mus musculus [13] = experiment: Anticonvulsant activity in mouse assessed as protection against subcutaneous pentylenetetrazole-induced seizures at 300 mg/kg, ip after 4 hrs; type: functional, organism-based; parameters: dose 300 mg/kg
Mus musculus [14] = experiment: Neurotoxicity in mouse assessed as minimum motor impairment at 30 mg/kg, ip after 0.5 hrs by rotarod test; type: toxicity, organism-based; parameters: dose 30 mg/kg, route intraperitoneal; conditions: in vivo
How it was run: (§2)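 Rotorod test for minimal motor impairment in mice given 30, 100 or 300 mg/kg i.p. at 0.01 mL/g, using sets of one, three and one animals, at 0.5 h and 4.0 h. Animals are observed at each dose and time. Score is N/F, the number showing toxicity over the number tested.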

Mus musculus [15] = experiment: Neurotoxicity in mouse assessed as minimum motor impairment at 30 mg/kg, ip after 4 hrs by rotarod test; type: toxicity, organism-based; parameters: dose 30 mg/kg, route intraperitoneal; conditions: in vivo; how it was run: as §2
Mus musculus [16] = experiment: Neurotoxicity in mouse assessed as minimum motor impairment at 100 mg/kg, ip after 0.5 hrs by rotarod test; type: toxicity, organism-based; parameters: dose 100 mg/kg, route intraperitoneal; conditions: in vivo; how it was run: as §2
Mus musculus [17] = experiment: Neurotoxicity in mouse assessed as minimum motor impairment at 100 mg/kg, ip after 4 hrs by rotarod test; type: toxicity, organism-based; parameters: dose 100 mg/kg, route intraperitoneal; conditions: in vivo; how it was run: as §2
Mus musculus [18] = experiment: Neurotoxicity in mouse assessed as minimum motor impairment at 300 mg/kg, ip after 0.5 hrs by rotarod test; type: toxicity, organism-based; parameters: dose 300 mg/kg, route intraperitoneal; conditions: in vivo; how it was run: as §2
Mus musculus [19] = experiment: Neurotoxicity in mouse assessed as minimum motor impairment at 300 mg/kg, ip after 4 hrs by rotarod test; type: toxicity, organism-based; parameters: dose 300 mg/kg, route intraperitoneal; conditions: in vivo; how it was run: as §2

Row | Compound | logP [1] | Activity (Mus musculus [2]) | Activity (Mus musculus [3]) | Activity (Mus musculus [4]) | Activity (Mus musculus [5]) | Activity (Mus musculus [6]) | Activity (Mus musculus [7]) | Activity (Mus musculus [8]) | Activity (Mus musculus [9]) | Activity (Mus musculus [10]) | Activity (Mus musculus [11]) | Activity (Mus musculus [12]) | Activity (Mus musculus [13]) | Activity (Mus musculus [14]) | Activity (Mus musculus [15]) | Activity (Mus musculus [16]) | Activity (Mus musculus [17]) | Activity (Mus musculus [18]) | Activity (Mus musculus [19])
1 | COc1cccc(NC(=S)NC(=O)Nc2ccc3c(c2)C(=O)C(=O)N3Cc2ccccc2)c1 | 2.4 | inactive | inactive | inactive | inactive | inactive | inactive | inactive | inactive | inactive | inactive | inactive | inactive | Non-toxic | Non-toxic | Non-toxic | Non-toxic | Non-toxic | Non-toxic
2 | Cc1ccc(NC(=S)NC(=O)Nc2ccc3c(c2)C(=O)C(=O)N3Cc2ccccc2Cl)cc1 | 3.73 | inactive | inactive | inactive | inactive | inactive | inactive | inactive | inactive | inactive | inactive | inactive | inactive | Non-toxic | Non-toxic | Non-toxic | Non-toxic | Non-toxic | Non-toxic
3 | COc1cccc(NC(=S)NC(=O)Nc2ccc3c(c2)C(=O)C(=O)N3Cc2ccccc2Cl)c1 | 3.19 | inactive | inactive | inactive | inactive | inactive | inactive | inactive | inactive | inactive | inactive | inactive | inactive | Non-toxic | Non-toxic | Non-toxic | Non-toxic | Non-toxic | Non-toxic
4 | Cc1ccc(NC(=S)NC(=O)Nc2ccc3c(c2)C(=O)C(=O)N3Cc2ccccc2)cc1 | 2.96 | inactive | inactive | inactive | inactive | inactive | inactive | inactive | inactive | inactive | inactive | inactive | inactive | Non-toxic | Non-toxic | Non-toxic | Non-toxic | Non-toxic | Non-toxic
5 | O=C(NC(=S)Nc1ccccc1)Nc1ccc2c(c1)C(=O)C(=O)N2Cc1ccccc1 | 2.48 | inactive | inactive | inactive | inactive | inactive | inactive | inactive | inactive | inactive | inactive | inactive | inactive | Non-toxic | Non-toxic | Non-toxic | Non-toxic | Non-toxic | Non-toxic
6 | Cc1ccccc1NC(=S)NC(=O)Nc1ccc2c(c1)C(=O)C(=O)N2Cc1ccccc1 | 2.98 | inactive | inactive | inactive | inactive | inactive | inactive | inactive | inactive | inactive | inactive | inactive | inactive | Non-toxic | Non-toxic | Non-toxic | Non-toxic | Non-toxic | Non-toxic

Continued, in another order:

Row | logP [1] | Compound | Activity (Mus musculus [2]) | Activity (Mus musculus [3]) | Activity (Mus musculus [4]) | Activity (Mus musculus [5]) | Activity (Mus musculus [6]) | Activity (Mus musculus [7]) | Activity (Mus musculus [8]) | Activity (Mus musculus [9]) | Activity (Mus musculus [10]) | Activity (Mus musculus [11]) | Activity (Mus musculus [12]) | Activity (Mus musculus [13]) | Activity (Mus musculus [14]) | Activity (Mus musculus [15]) | Activity (Mus musculus [16]) | Activity (Mus musculus [17]) | Activity (Mus musculus [18]) | Activity (Mus musculus [19])
7 | 3.01 | O=C(NC(=S)Nc1ccccc1Cl)Nc1ccc2c(c1)C(=O)C(=O)N2Cc1ccccc1 | inactive | inactive | inactive | inactive | inactive | inactive | inactive | inactive | inactive | inactive | inactive | inactive | Non-toxic | Non-toxic | Non-toxic | Non-toxic | Non-toxic | Non-toxic
8 | 3.18 | COc1ccccc1NC(=S)NC(=O)Nc1ccc2c(c1)C(=O)C(=O)N2Cc1ccccc1Cl | inactive | inactive | inactive | inactive | inactive | inactive | inactive | inactive | inactive | inactive | inactive | inactive | Non-toxic | Non-toxic | Non-toxic | Non-toxic | Non-toxic | Non-toxic
9 | 2.92 | Cc1cccc(NC(=S)NC(=O)Nc2ccc3c(c2)C(=O)C(=O)N3Cc2ccccc2)c1 | inactive | inactive | inactive | inactive | inactive | inactive | inactive | inactive | inactive | inactive | inactive | inactive | Non-toxic | Non-toxic | Non-toxic | Non-toxic | Non-toxic | Non-toxic
10 | 2.38 | COc1ccccc1NC(=S)NC(=O)Nc1ccc2c(c1)C(=O)C(=O)N2Cc1ccccc1 | inactive | inactive | inactive | inactive | Active | Active | inactive | inactive | inactive | inactive | inactive | inactive | Non-toxic | Non-toxic | Non-toxic | Non-toxic | Non-toxic | Non-toxic
11 | 3.7 | Cc1ccccc1NC(=S)NC(=O)Nc1ccc2c(c1)C(=O)C(=O)N2Cc1ccccc1Cl | inactive | inactive | inactive | inactive | inactive | Active | inactive | inactive | inactive | inactive | inactive | Active | Non-toxic | Non-toxic | Non-toxic | Non-toxic | Non-toxic | Non-toxic
